Data from ChEMBL document CHEMBL4680220, “Synthesis and biological evaluation of acridine-based histone deacetylase inhibitors as multitarget agents against Alzheimer's disease” (Eur J Med Chem, 2020).

How the values were obtained:
[1] = molecular target: T1, Amyloid-beta precursor protein (Homo sapiens, UniProt P05067); test: Disaggregation of self-induced amyloid beta (1 to 42) (unknown origin) preformed fibrils at 10 uM measured after 24 hrs by thioflavin-T fluorescence assay relative to control
Procedure, shortened: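 Aβ1-42 (10 µM) with 10 µM ThT and 1 mM EDTA in 50 mM phosphate buffer (150 mM NaCl, pH 7.4) pre-aggregated 24 h at 37 °C, 700 rpm; fluorescence read (ex 440/em 486 nm). Compound then added and incubated a further 24 h at 37 °C before re-reading. Disaggregation = (first − second reading)/first reading. Triplicate.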

Histone deacetylase 4 = Histone deacetylase 4 (Homo sapiens, UniProt P56524); test: Inhibition of recombinant human N-terminal GST-tagged/C-terminal His-tagged HDAC4 (627 to 1084 residues) expressed in baculovirus expression system using Boc-Lys(TFA)-AMC as substrate preincubated for 5 mins followed by substrate addition and measured after 30 mins by fluorescence assay
Hippocampal neurone = test: Induction of neurite outgrowth in Sprague-Dawley rat primary hippocampal neurons assessed as increase in length of axonal neurite incubated for 3 days by DAPI staining based immunofluorescence microscopic analysis; assay type: functional; settings: time 3.0 day
Procedure, shortened: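 Primary hippocampal neurons from embryonic Sprague-Dawley rats, plated on poly-D-lysine and kept in B27-neurobasal medium. Treated with DMSO or compound from DIV3 for three days, fixed at DIV6 in 4% paraformaldehyde. Axons stained with anti-tau, dendrites with anti-MAP2, nuclei with DAPI; fluorescence microscopy. At least 20 neurons traced for number and length of primary, secondary and tertiary neurites.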

Histone deacetylase 5 = Histone deacetylase 5 (Homo sapiens, UniProt Q9UQL6); test: Inhibition of recombinant human C-terminal His-tagged HDAC5 (656 to 1122 residues) expressed in baculovirus infected Sf9 insect cells using fluorogenic HDAC 2A substrate preincubated for 5 mins followed by substrate addition and measured after 30 mins by fluorescence assay
MDR1 = test: Efflux ratio of apparent permeability across basolateral to apical side over apical to basolateral side in MDCK-MDR1 cells at 5 uM measured after 2 hrs by LC-MS/MS analysis; assay type: ADME, cell-based, Canis lupus familiaris; settings: dog
Procedure, shortened: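 MDR1-MDCK monolayers grown to confluence on collagen-coated microporous membranes. Test article dosed at 5 µM apical (A-to-B) or basolateral (B-to-A) in HBSS with 10 mM HEPES, 15 mM glucose, pH 7.4; receiver buffer has 1% BSA. 37 °C, 5% CO2; donor and receiver sampled at 120 min, quantified by LC-MS/MS (ESI). Duplicate determinations; lucifer yellow flux checks monolayer integrity. Efflux ratio = Papp(B-A)/Papp(A-B).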

Histone deacetylase 7 = molecular target: T2, Histone deacetylase 7 (Homo sapiens, UniProt Q8WUI4); test: Inhibition of recombinant human N-terminal GST-tagged HDAC7 (518 to end residues) expressed in baculovirus infected Sf9 cells using fluorogenic HDAC 2A substrate preincubated for 5 mins followed by substrate addition and measured after 30 mins by fluorescence assay
T2 sequence (Q8WUI4 whole entry): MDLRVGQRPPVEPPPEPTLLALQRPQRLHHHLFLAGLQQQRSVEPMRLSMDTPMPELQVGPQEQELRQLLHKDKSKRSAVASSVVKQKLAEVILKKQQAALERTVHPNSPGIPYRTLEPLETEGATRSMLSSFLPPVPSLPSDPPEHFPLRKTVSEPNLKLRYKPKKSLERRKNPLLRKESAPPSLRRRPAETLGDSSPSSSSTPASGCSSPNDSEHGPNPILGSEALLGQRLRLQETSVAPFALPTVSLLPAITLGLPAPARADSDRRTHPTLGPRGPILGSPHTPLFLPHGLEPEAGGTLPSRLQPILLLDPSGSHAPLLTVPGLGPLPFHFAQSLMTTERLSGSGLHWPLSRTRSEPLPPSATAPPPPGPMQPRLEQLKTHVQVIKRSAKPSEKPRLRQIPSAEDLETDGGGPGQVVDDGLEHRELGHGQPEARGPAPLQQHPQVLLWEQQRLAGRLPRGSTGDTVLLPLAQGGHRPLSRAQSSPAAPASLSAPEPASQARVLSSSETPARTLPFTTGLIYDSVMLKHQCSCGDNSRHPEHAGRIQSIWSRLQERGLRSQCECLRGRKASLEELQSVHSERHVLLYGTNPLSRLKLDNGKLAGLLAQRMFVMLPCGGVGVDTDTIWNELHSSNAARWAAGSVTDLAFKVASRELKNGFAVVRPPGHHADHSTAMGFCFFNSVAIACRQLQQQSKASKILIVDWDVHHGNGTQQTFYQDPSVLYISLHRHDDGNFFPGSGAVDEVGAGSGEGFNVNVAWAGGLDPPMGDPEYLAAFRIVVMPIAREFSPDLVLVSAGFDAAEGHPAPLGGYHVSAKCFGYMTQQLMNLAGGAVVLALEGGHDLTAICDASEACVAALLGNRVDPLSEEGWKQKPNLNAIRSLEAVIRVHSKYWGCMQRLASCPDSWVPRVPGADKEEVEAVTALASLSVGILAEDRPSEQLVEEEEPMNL

[2] = Elimination rate constant in human liver microsomes at 1 uM preincubated for 3 mins followed by NADPH addition and measured up to 60 mins by LC-MS/MS analysis; assay type: ADME, Microsome; settings: time <=63 min
Procedure, shortened: (§1)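 Mixed-gender human liver microsomes with test article at 1 µM final. Testosterone (5 µM) run separately as control. Mixture without cofactor equilibrated 3 min at 37 °C in a shaking water bath, then started with cofactor. Aliquots taken at 0, 10, 20, 30 and 60 min. CLint = k/P, where k is the elimination rate constant and P is the incubation protein concentration.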

[3] = molecular target: T1, Amyloid-beta precursor protein; test: Inhibition of amyloid beta (1 to 42) (unknown origin) self aggregation after 24 hrs by thioflavin-T fluorescence method
Procedure, shortened: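 ThT aggregation assay. Compound at varying concentrations combined with 10 µM Aβ1-42 (1 mM DMSO stock), 10 µM ThT, 1 mM EDTA in 50 mM phosphate buffer (150 mM NaCl, pH 7.4). Incubated 24 h at 37 °C with shaking at 700 rpm; fluorescence ex 440/em 486 nm. 0.1% DMSO wells = 100% aggregation; compound wells without Aβ = background. IC50 from triplicates.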

[4] = Intrinsic clearance in human liver microsomes at 1 uM preincubated for 3 mins followed by NADPH addition and measured up to 60 mins by LC-MS/MS analysis; assay type: ADME, Microsome; settings: 1 h, time <=63 min; procedure, shortened: as §1

T1 sequence (P05067 whole entry): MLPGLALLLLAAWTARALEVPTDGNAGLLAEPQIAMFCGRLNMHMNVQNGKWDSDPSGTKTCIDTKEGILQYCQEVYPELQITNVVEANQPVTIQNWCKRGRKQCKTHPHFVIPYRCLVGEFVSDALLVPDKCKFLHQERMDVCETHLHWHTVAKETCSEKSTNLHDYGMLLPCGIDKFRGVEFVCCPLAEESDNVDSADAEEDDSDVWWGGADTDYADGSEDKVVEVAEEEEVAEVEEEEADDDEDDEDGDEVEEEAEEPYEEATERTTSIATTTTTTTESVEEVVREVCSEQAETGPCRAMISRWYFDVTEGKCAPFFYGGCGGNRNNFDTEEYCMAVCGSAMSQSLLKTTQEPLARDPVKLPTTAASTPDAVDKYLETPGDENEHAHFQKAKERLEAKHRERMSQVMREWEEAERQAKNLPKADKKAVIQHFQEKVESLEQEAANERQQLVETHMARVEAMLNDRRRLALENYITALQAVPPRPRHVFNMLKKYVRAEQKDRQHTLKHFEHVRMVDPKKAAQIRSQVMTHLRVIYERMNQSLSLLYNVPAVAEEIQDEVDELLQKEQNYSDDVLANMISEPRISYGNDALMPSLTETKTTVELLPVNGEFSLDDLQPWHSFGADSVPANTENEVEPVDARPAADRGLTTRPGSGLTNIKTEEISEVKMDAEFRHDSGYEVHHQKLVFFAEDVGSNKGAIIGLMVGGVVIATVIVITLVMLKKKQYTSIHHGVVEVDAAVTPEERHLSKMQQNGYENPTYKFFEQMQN
Histone deacetylase 5, sequence (Q9UQL6 whole entry, the tested form may be a part): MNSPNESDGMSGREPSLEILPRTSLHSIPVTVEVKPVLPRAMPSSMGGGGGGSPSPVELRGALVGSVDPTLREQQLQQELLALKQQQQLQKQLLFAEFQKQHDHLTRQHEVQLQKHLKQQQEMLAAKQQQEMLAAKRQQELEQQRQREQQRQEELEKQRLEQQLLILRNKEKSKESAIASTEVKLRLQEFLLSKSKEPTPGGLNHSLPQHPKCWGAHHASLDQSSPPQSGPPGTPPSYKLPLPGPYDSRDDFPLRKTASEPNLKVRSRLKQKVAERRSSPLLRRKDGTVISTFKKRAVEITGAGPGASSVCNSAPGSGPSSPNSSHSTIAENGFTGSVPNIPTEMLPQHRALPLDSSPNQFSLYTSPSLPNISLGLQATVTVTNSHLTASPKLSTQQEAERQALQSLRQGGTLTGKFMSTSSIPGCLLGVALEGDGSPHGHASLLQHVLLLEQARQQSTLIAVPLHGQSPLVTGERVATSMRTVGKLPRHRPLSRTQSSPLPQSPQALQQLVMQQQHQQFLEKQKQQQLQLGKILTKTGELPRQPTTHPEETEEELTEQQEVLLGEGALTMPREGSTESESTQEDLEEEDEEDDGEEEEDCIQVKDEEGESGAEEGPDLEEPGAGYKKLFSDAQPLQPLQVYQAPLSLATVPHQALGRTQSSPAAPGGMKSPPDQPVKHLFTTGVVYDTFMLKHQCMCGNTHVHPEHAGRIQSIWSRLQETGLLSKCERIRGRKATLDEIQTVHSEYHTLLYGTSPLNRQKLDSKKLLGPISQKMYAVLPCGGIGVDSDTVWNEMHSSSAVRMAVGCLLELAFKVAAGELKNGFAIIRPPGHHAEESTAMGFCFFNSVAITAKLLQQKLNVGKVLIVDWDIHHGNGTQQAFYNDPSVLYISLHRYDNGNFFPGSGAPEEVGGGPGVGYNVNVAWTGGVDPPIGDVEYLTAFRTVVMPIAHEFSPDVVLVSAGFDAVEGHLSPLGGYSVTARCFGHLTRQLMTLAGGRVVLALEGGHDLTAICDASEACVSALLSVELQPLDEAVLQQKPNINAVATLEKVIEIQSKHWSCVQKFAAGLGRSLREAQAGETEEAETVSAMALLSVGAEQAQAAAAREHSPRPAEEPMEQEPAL
Histone deacetylase 4, sequence (P56524 whole entry, the tested form may be a part): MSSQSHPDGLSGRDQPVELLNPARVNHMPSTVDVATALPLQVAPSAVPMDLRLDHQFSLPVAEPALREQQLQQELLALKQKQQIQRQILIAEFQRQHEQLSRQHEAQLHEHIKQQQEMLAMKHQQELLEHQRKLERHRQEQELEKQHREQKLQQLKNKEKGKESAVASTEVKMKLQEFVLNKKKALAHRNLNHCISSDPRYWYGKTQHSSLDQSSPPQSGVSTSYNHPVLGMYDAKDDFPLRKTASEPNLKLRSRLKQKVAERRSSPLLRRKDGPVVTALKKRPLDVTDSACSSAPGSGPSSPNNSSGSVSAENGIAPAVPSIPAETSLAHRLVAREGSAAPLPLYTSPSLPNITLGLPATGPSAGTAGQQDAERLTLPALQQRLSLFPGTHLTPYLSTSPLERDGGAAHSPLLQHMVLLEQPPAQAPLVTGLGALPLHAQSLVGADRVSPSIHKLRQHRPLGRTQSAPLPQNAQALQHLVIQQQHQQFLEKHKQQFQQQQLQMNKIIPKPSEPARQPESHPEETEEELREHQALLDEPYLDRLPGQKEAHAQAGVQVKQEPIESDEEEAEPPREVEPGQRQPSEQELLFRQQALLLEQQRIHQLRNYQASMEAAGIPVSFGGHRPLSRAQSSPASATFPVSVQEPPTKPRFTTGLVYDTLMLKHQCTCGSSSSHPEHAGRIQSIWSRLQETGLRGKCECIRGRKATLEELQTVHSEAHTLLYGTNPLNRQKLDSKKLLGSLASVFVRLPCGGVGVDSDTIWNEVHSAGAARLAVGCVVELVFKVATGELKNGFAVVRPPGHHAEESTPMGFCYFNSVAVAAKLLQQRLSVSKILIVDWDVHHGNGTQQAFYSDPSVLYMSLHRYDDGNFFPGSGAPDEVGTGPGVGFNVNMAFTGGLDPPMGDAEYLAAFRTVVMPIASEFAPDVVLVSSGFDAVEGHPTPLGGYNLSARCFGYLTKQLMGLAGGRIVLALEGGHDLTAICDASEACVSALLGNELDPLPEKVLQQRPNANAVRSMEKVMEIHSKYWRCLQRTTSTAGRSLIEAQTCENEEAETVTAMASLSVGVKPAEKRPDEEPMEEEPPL

| SMILES | inhibition [1] | IC50 (Histone deacetylase 4) | Activity (Hippocampal neurone) | IC50 (Histone deacetylase 5) | efflux ratio at 2 h, 5 µM (MDR1) | IC50 (Histone deacetylase 7) | k el at 1 h, 1 µM [2] | IC50 [3] | CLint [4] |
| --- | --- | --- | --- | --- | --- | --- | --- | --- | --- |
| O=C(NO)c1ccc(Nc2c3ccccc3nc3ccc(Br)cc23)cc1 | 70% | 7.85 µM | Dose-dependent effect | 7.19 µM | 7.42 | 9.13 µM | 0.000305 s⁻¹ | 1.1 µM | 36.6 µL/min/mg |
| O=C(NO)c1ccc(Nc2c3ccccc3nc3ccccc23)cc1 | 41% | 2.24 µM |  | 0.85 µM |  |  | 0.00034 s⁻¹ | 3 µM | 40.7 µL/min/mg |
